# Results gathered from unrelated publications.
# Lines come from different studies, so protocols differ.
# Target: Serine/threonine-protein kinase ULK1 (ULK1, Homo sapiens, UniProt O75385)
# Sequence (O75385 1-1050, as in one of the studies): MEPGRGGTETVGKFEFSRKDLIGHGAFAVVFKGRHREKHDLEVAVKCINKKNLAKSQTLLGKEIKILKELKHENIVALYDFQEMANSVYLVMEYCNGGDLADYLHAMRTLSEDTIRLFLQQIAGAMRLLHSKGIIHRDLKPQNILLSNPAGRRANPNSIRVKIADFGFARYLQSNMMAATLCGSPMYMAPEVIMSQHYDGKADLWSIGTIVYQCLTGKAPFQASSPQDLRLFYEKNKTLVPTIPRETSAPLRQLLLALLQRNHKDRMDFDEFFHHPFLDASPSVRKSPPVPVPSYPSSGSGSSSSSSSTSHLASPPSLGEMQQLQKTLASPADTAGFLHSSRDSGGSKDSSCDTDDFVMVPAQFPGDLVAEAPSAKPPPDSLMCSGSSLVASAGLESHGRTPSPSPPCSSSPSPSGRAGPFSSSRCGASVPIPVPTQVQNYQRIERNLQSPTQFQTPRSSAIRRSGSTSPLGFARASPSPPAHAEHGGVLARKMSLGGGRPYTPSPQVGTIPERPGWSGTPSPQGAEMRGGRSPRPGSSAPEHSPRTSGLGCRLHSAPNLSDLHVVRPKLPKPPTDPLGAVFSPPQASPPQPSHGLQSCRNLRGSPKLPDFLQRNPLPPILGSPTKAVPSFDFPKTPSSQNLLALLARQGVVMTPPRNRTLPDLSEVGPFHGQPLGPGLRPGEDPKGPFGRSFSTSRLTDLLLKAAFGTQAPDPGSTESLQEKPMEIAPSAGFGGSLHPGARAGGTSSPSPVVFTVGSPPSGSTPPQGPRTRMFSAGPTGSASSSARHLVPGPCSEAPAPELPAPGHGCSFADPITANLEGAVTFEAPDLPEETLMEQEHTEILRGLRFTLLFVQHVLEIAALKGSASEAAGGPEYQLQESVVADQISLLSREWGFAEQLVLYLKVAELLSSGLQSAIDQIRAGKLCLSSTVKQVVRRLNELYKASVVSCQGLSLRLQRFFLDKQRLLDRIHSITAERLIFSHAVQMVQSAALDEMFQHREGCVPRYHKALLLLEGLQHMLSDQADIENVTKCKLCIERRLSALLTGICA
Compound,effect on,technique,tested at,remaining binding
CC1CCCN1c1nccc(-c2cnn3ncccc23)n1 (centres unmarked),binding,,1 µM,97%
O=C(c1ccc(Nc2nccc(-c3cc4ccccc4s3)n2)cc1)N1CCC(N2CCCC2)CC1,binding,competition with immobilised ligand,1 µM,50%
COc1ncc2cc3ccccc3nc2c1C#N,cell-free assay,competition with immobilised ligand,5 µM,93%
c1cncc(-c2cccc(Nc3nccc(NC4CCCCC4)n3)c2)c1,binding,competition with immobilised ligand,10 µM,100%
c1ccc(N2CCN(Cc3nc4ccccc4[nH]3)CC2)nc1,binding,competition with immobilised ligand,1 µM,100%
O=C(c1ccc(Nc2ncc(Cl)c(-c3cc4ccccc4s3)n2)cc1)N1CCC(N2CCCC2)CC1,binding,competition with immobilised ligand,1 µM,1.8%
CCN1CCN(Cc2ccc(C(=O)Nc3ccc(C)c(Oc4ccc5c(c4)CC(=O)N5)c3)cc2C(F)(F)F)CC1,binding,competition with immobilised ligand,1 µM,100%
O=C(NCC1CCOCC1)c1n[nH]cc1NC(=O)c1c(F)cccc1F,binding,competition with immobilised ligand,1 µM,86%
CC1=C(C#N)C(c2ccc3c(c2)c(NC(=O)c2ccccc2C)nn3C)C(C#N)=C(C)N1,cell-free assay,competition with immobilised ligand,1 µM,86%
Cc1cnn2ncc(-c3ccnc(N(C)C)n3)c2c1,binding,,1 µM,100%
O=C(NCCCN1CCOCC1)c1ccc(Nc2nccc(-c3cc4ccccc4s3)n2)cc1,binding,competition with immobilised ligand,1 µM,52%
Cc1noc([C@H]2C[C@@H](c3ccc(C(F)(F)F)cc3)CN(C(=O)N3CCS(=O)(=O)C3)C2)n1,cell-free assay,competition with immobilised ligand,1 µM,85%
COc1ccnn2ncc(-c3ccnc(N(C)C)n3)c12,binding,,1 µM,100%
CN(C(=O)c1ccccc1)c1cc(N(C)c2ccc3c(c2)CCc2ccc(C(=O)NCCN4CCOCC4)cc2C3=O)ccc1F,cell-free assay,competition with immobilised ligand,1 µM,100%
CN(C)c1nccc(-c2cnc3ncccn23)n1,binding,,1 µM,71%
CN(C)CC#Cc1ccc(OCCCc2sc(N3CCc4cccc(C(=O)Nc5nc6ccccc6s5)c4C3)nc2C(=O)O)c(F)c1,cell-free assay,competition with immobilised ligand,1 µM,100%
C[C@H]1CCN(c2nccc(-c3cnn4ncccc34)n2)C1,binding,,1 µM,85%
CS(=O)(=O)N1CCCC(NC(=O)[C@H](CCC2CCCCC2)NC(=O)c2ccc(CNC(=O)c3cnc4ccccn34)cc2)C1 (some centres unmarked),cell-free assay,competition with immobilised ligand,0.1 µM,83%
N[C@H]1CCN(c2nccc(-c3cnn4ncccc34)n2)C1,binding,,1 µM,100%
CNC(=O)[C@@H]1CC[C@@H](n2c(-c3ccc4cnccc4c3)nc3ccc(C(=O)NCc4cccc(C(N)=O)c4)cc32)C1,binding,competition with immobilised ligand,1 µM,100%
